The values that follow come from ChEMBL document CHEMBL4138107, “The discovery of novel, potent ERR-alpha inverse agonists for the treatment of triple negative breast cancer” (Eur J Med Chem, 2017).

Activity calls are given as the source filed them. No cut-off for these calls is given here.

Data set [1] deals with T1, Steroid hormone receptor ERR1 (Homo sapiens, UniProt P11474).
T1 sequence (P11474 whole entry): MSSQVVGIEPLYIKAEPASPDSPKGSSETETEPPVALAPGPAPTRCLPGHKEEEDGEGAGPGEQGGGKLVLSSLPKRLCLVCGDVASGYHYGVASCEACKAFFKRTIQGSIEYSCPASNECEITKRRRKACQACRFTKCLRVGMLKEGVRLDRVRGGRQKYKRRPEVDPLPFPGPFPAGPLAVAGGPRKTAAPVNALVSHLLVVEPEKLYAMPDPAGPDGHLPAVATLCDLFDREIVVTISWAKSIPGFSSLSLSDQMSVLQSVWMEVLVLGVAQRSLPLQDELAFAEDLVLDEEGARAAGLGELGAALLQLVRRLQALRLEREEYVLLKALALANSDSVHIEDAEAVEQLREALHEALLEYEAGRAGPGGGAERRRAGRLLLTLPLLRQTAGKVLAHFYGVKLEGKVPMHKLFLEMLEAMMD
In words: Inverse agonist activity at GAL4-DNA binding domain-fused human ERRalpha ligand binding domain expressed in HEK293 cells assessed as inhibition of transcriptional activity after 48 hrs by luciferase reporter gene assay. Format: cell-based. The procedure, abridged: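 HEK293 cells at 1×10⁵/well in DMEM with 10% FBS, transfected at 70-80% confluency. Per well: 20 ng GAL4-DBD-ERRα-LBD, 20 ng UAS-Luc reporter and 5 ng pRL-TK control. After 6 h at 37°C, vehicle (0.05% DMSO) or compound added for 48 h. Dual-luciferase read-out.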

Data set [2] deals with A549. In words: Antiproliferative activity against human A549 cells after 48 hrs by CCK-8 assay. Format: functional, cell-based. Conditions: A549, 48 h.
Data set [3] has as its system MDA-MB-231. Kind of data set: Antiproliferative activity against ER deficient human MDA-MB-231 cells after 48 hrs by CCK-8 assay. The conditions noted are these: MDA-MB-231, 48 h. The class given is functional, cell-based. The procedure, abridged: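 Cells seeded in 96-well plates and cultured overnight, then exposed to a range of compound concentrations for 48 h. CCK-8 reagent added and incubated 2 h at 37°C. Read-out is optical density at 450 nm. MDA-MB-231 maintained in L-15 with 10% FBS, L-glutamine, sodium pyruvate, pen/strep at 37°C, 5% CO2.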
A general note: Tetrazolium assays rely on reduction of a dye to a coloured formazan, in cell work by metabolically active cells.

The subject of data set [4] is MDA-MB-231. Kind of data set: Effect on steady state ERRalpha mRNA expression in human MDA-MB-231 cells at 5 to 10 uM after 48 hrs by qRT-PCR analysis. Format: ADME, cell-based. The conditions noted are these: mda-mb-231, 48 h. (In general: Quantitative PCR measures a nucleic acid by following its amplification.)
The target in data set [5] is T2, Steroid hormone receptor ERR1 (Homo sapiens) (UniProt P11474).
T2 sequence (whole entry): T1 sequence (P11474 whole entry)
In words: Inverse agonist activity at ERRalpha in human MDA-MB-231 cells assessed as down regulation of pS2 mRNA expression at 5 to 10 uM after 48 hrs by qRT-PCR analysis. The class given is cell-based. The gist of the method: (§1)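 MDA-MB-231 cells in 6-well plates at […]. Exposed to vehicle (DMSO) or compound for 48 h, then mRNA of ERRα target genes (PGC-1α, PDK4, osteopontin/SPP1, pS2/TFF1) quantified by real-time RT-PCR. Mean ± S.E.M. of three independent experiments.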

Data set [6] relates to PC-3. In words: Antiproliferative activity against human PC3 cells after 48 hrs by CCK-8 assay. Format: functional, cell-based. The conditions noted are these: PC-3, 48 h.
In data set [7] the test system is MDA-MB-231. Kind of data set: Inhibition of cell migration in human MDA-MB-231 cells […] by crystal violet staining-based transwell assay. Format: functional.
In data set [8] the test system is MDA-MB-231. In words: Cell migration rate in human MDA-MB-231 cells at 10 uM after 48 hrs by crystal violet staining-based transwell assay relative to control. Conditions: MDA-MB-231, 48 h.
Data set [9] addresses T2, Steroid hormone receptor ERR1 (Homo sapiens). Kind of data set: Inverse agonist activity at ERRalpha in human MDA-MB-231 cells assessed as down regulation of osteopontin mRNA expression at 5 to 10 uM after 48 hrs by qRT-PCR analysis. Format: cell-based. The gist of the method:
as §1

In data set [10] the test system is MDA-MB-231. Kind of data set: Antitumor activity against human MDA-MB-231 cells xenografted in BALB/c nude mouse assessed as tumor size at 30 mg/kg administered every other day for 28 days measured after 30 days relative to control. The class given is functional. The gist of the method: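 MDA-MB-231 cells suspended in PBS injected subcutaneously into the right flank of 6-week-old BALB/c nude mice. Once tumors averaged >100 mm³, mice were randomized into groups of 10 and given vehicle, test compound or cyclophosphamide 30 mg/kg, dosed every other day. Mice were weighed 3 times weekly. Tumor volume = length × width² × 0.5 and was compared with the vehicle group.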
(Xenograft models place foreign cells or tissue in a host animal.)

The subject of data set [11] is HeLa. In words: Antiproliferative activity against human HeLa cells after 48 hrs by CCK-8 assay. The class given is functional, cell-based.
Data set [12] concerns MDA-MB-435. In words: Antiproliferative activity against ER deficient human MDA-MB-435 cells after 48 hrs by CCK-8 assay. The class given is functional, cell-based. Conditions: MDA-MB-435, 48 h.
The subject of data set [13] is MDA-MB-231. In words: Cell migration rate in human MDA-MB-231 cells at 5 uM after 48 hrs by crystal violet staining-based transwell assay relative to control. Conditions: MDA-MB-231, 48 h.
The target in data set [14] is T2, Steroid hormone receptor ERR1 (Homo sapiens). Kind of data set: Inverse agonist activity at ERRalpha in human MDA-MB-231 cells assessed as down regulation of PGC-1alpha mRNA expression at 5 to 10 uM after 48 hrs by qRT-PCR analysis. The class given is cell-based. The procedure, abridged:
as §1

For data set [15], the system named is LNCaP. In words: Antiproliferative activity against human LNCAP cells after 48 hrs by CCK-8 assay. The class given is functional, cell-based.
The subject of data set [16] is MCF7. In words: Antiproliferative activity against human MCF7 cells harboring ER after 48 hrs by CCK-8 assay. Format: functional, cell-based. Conditions: MCF7, 48 h.
The target of data set [17] is T1, Steroid hormone receptor ERR1. In words: (§2) Inhibition of fluorescein-labeled PGC-1alpha binding to GAL4-DNA binding domain-fused human ERRalpha ligand binding domain expressed in HEK293 cells in presence of terbium chelate by TR-FRET assay. Format: cell-based.
Data set [18] addresses T2, Steroid hormone receptor ERR1 (Homo sapiens). The description is as §2. Format: cell-based.
Data set [19] deals with MDA-MB-231. Kind of data set: Induction of apoptosis in human in human MDA-MB-231 cells at 10 uM after 48 hrs by Annexin V-FITC staining based fluorescence microscopic analysis.
Data set [20] has as its system MDA-MB-231. Kind of data set: Antitumor activity against human MDA-MB-231 cells xenografted in BALB/c nude mouse assessed as tumor volume at 30 mg/kg administered every other day for 28 days and measured after 30 days (reference value: 1500 mm3). Format: functional.
Data set [21] addresses T2, Steroid hormone receptor ERR1 (Homo sapiens). In words: Inverse agonist activity at ERRalpha in human MDA-MB-231 cells assessed as down regulation of PDK4 mRNA expression at 5 to 10 uM after 48 hrs by qRT-PCR analysis. Format: cell-based. The gist of the method:
as §1

The subject of data set [22] is MDA-MB-231. In words: Antitumor activity against human MDA-MB-231 cells xenografted in BALB/c nude mouse assessed as reduction in tumor growth at 30 to 100 mg/kg administered every other day […]. The class given is functional, organism-based.
Data set [23] deals with MDA-MB-231. Kind of data set: Induction of ROS generation in human MDA-MB-231 cells after 24 hrs by DCFH-DA staining based fluorescence assay. Format: functional, cell-based. The procedure, abridged:
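MDA-MB-231 cells in 96-well plates pretreated with 1-30 µmol/l compound for 24 h at 37 °C. Then loaded with DCFH-DA (10 µmol/l) for 30 min. Fluorescence read at ex 488/em 535 nm on a plate reader and expressed relative to untreated cells. Mean ± SEM, n=4.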

Data set [24] relates to T47D. Kind of data set: Antiproliferative activity against human T47D cells harboring ER after 48 hrs by CCK-8 assay. The class given is functional, cell-based.
Data set [25] relates to MDA-MB-231. Kind of data set: Cell migration rate in human MDA-MB-231 cells at 20 uM after 48 hrs by crystal violet staining-based transwell assay relative to control. Conditions: MDA-MB-231, 48 h.

In the case of `CCOc1cc(NS(C)(=O)=O)c(OCC)cc1CNC(=O)Nc1ccc(OCC)c(C(=O)Nc2ccccc2)c1`, the IC50 – broadly, the midpoint of a concentration-inhibition curve – in data set [1] turned out to be 3.72 µM.
For the compound `CCOc1cc(NS(C)(=O)=O)c(OCC)cc1CNC(=O)Nc1ccc(OCc2ccccc2)c(C(=O)OC)c1`, the IC50 in data set [1] stood at 4.06 µM.
Turning to `CCOc1cc(NS(C)(=O)=O)c(OCC)cc1CNC(=O)Nc1ccc(OCC)c(C(=O)NCc2ccc(OC)cc2)c1`, the half-inhibitory concentration (IC50) was 4.84 µM in data set [2]; 1.46 µM in data set [3]; 5.01 µM in data set [6]; 6.25 µM in data set [11]; 1.9 µM in data set [1]; 2.53 µM in [12]. The IC50 in data set [15] came to 11.4 µM; in [16], 14.1 µM; in [17], 0.61 µM; in data set [24], 8.31 µM. Further, the Activity result in [4] is “Non-Toxic”; in [10], 40.9%; in data set [20], 720 mm3. The outcome in data set [5], in [9], in [14], in data set [19], in data set [21] and in data set [23] was Active. In addition, the inhibition result in data set [7] and in data set [18] was “Dose-dependent effect” each time. In data set [8], this compound registered a migration rate % at 10 µM of 39.3%. For the same compound, the migration rate % at 5 µM in [13] is 53.2%. Moreover, the TGI entry in data set [22] is “Active”. The same compound returned a migration rate % at 20 µM in data set [25] of 17.8%.
Consider `CCOc1cc(NS(C)(=O)=O)c(OCC)cc1CNC(=O)Nc1ccc(OCC)c(C(=O)NCc2ccccc2)c1`, for which the IC50 in data set [1] is 3.81 µM.
On to `CCOc1cc(NS(C)(=O)=O)c(OCC)cc1CNC(=O)Nc1ccc(OCC)c(C(=O)NC(C)C)c1`, for which, in [1], the IC50 amounted to 3.48 µM.
For `O=P1(N(CCCl)CCCl)NCCCO1` (centres undefined) [CYCLOPHOSPHAMIDE ANHYDROUS], the Activity in [10] is 50.1%.
Turning to `CCOc1cc(NS(C)(=O)=O)c(OCC)cc1CNC(=O)Nc1ccc(OCC)c(C(=O)Nc2ccc(C)cc2)c1`, the IC50 in [1] worked out at 3.04 µM.
Regarding `CCOc1cc(NS(C)(=O)=O)c(OCC)cc1CNC(=O)Nc1ccccc1`, the IC50 in data set [1] was determined as 21.1 µM.
Same read-out and setting: for `CCOc1cc(NS(C)(=O)=O)c(OCC)cc1CNC(=O)Nc1ccc(OCC)c(C(=O)Nc2cccc(OC)c2)c1` the value was 4.23 µM; for `CCCCOc1ccc(NC(=O)NCc2cc(OCC)c(NS(C)(=O)=O)cc2OCC)cc1C(=O)OC`, 3.43 µM.
